Assay outcomes deposited in PubChem by several laboratories.
Sampled rows, rich in hits. Any-hit rate of the full collection: about 3.4%.
MEKK2 mut-MEK5: MEK5 binding signal on mutant MEKK2 PB1, primary screen, biochemical, multiplex bead flow cytometry, Alexa488-MEK5. 290,000 tested, 0.35% active. Alexa488-MEK5 binding to MEKK2 mutant. AID 1530, 2009. percent response, % at 10 µM; in the data active = percent response above about 24%, passing the limit was not always enough
VIM-2 inh: VIM-2 metallo-beta-lactamase inhibitors, primary screen, biochemical, epi-absorbance readout, Pseudomonas aeruginosa enzyme; purified VIM-2, nitrocefin hydrolysis, epi-absorbance fluorescence; inhibition, % at 5.6 µM; 290,000 tested, 0.89% active; AID 1527, 2009;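 active = inhibition above the mean of all tested compounds plus 3 SD, cutoff set per screening run, cut at about 7.5% in these data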;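 also: red hydrolysis product quenches plate fluorescence so inhibitors raise well fluorescence; 0% = enzyme with DMSO and 100% = DMSO without enzyme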
IMP-1 inhibitor: IMP-1 metallo-beta-lactamase inhibitors, primary screen, biochemical, epi-absorbance readout, Pseudomonas aeruginosa enzyme; purified IMP-1, nitrocefin hydrolysis, epi-absorbance fluorescence; 290,000 tested, 0.45% active; inhibition, % at 5.6 µM; metallo-beta-lactamase IMP-1 (Pseudomonas aeruginosa);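 active = inhibition above the mean plus 3 SD of all compounds in the same screening run, cut at about 4.5% in these data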;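 also: 0% = IMP-1 with DMSO and 100% = DMSO wells lacking enzyme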
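system = purified recombinant IMP-1 beta-lactamase | amount = 0.2 nM IMP-1, as dispensed | medium = HEPES buffer pH 7.1 with ZnSO4 and Brij 35 | times = 25 °C, 15 min preincubation, 25 min reaction | detection = plate fluorescence quenching by hydrolysis product, ex 480/em 530 nm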
MEKK3 PB1 HTS: modulators of MEKK3-MEK5 PB1 binding, primary screen, biochemical, wildtype MEKK3, multiplex bead flow cytometry, Alexa488-MEK5; AID 1529, 2009; 290,000 tested, 1.4% active; binding response (% of control), % at 10 µM; bead-based flow cytometry, Alexa488-MEK5 binding to MEKK3; actives lie on both sides; 0 = blocked by unlabeled MEK5, 100 = vehicle; Mitogen-activated protein kinase kinase kinase 3 (Homo sapiens), Q99759;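 active = binding response more than 3 SD above or below the average of its plate-row segment, actives on both sides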;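 also: Alexa488 bead fluorescence after subtracting the streptavidin-only scavenger bead signal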
Target sequence (Q99759 whole entry, looked up): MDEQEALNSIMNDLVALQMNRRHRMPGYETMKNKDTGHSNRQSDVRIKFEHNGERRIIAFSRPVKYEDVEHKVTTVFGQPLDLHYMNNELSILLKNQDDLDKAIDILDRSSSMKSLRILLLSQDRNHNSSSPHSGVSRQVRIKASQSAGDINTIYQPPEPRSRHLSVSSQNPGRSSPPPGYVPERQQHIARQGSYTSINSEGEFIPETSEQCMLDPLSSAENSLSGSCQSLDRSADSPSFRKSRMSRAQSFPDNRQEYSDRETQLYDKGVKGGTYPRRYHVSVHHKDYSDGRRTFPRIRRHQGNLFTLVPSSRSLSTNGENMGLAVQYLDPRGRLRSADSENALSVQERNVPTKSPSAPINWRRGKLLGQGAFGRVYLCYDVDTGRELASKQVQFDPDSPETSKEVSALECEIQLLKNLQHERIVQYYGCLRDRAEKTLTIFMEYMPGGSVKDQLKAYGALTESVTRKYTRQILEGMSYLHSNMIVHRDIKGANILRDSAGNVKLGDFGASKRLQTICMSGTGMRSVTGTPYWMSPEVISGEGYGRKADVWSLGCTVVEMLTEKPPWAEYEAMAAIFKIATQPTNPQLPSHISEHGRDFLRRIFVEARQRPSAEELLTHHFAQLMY
MEKK2wt PB1 HTS: modulators of MEK5 binding to wildtype MEKK2, primary screen, biochemical, multiplex bead flow cytometry, Alexa488-MEK5; Mitogen-activated protein kinase kinase kinase 2 (Homo sapiens), Q9Y2U5; Alexa488-MEK5 binding to MEKK2 WT; actives lie on both sides; binding response (% of control), % at 10 µM; 290,000 tested, 1.1% active; AID 1531, 2009; in the data active = binding response below about 67% or above about 130%
MEKK2wt confirm: modulators of MEK5 binding to wildtype MEKK2, confirmation, biochemical, single concentration, multiplex bead flow cytometry; shares compounds with MEKK3 PB1 HTS; Alexa488-MEK5 binding to MEKK2 WT; actives lie on both sides; binding response (% of control), % at 10 µM; 5,900 tested, 2.4% active; AID 1892, 2009; in the data active = binding response below about 16% or above about 210%; inactive = in between
MEKK2mut-MEK5: mutant MEKK2 PB1-MEK5 binding signal retest – biochemical, single concentration, multiplex bead flow cytometry, confirmation | percent response, % at 10 µM | shares compounds with MEKK3 PB1 HTS | Alexa488-MEK5 binding to MEKK2 mutant | 5,900 tested, 2% active; in the data active = percent response mostly above about 71%, no sharp cut-off; inactive = mostly below about 38%;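 also: higher means compound restores mutant binding toward wildtype level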
MEKK3 confirm: MEKK3 wild-type PB1 binding to MEK5, inhibitors, confirmation, biochemical, bead multiplex flow cytometry, single concentration, wildtype; Alexa488-MEK5 binding to MEKK3; stronger effect = lower value; binding response (% of control), % at 10 µM; shares compounds with MEKK3 PB1 HTS; 5,900 tested, 1.8% active;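 active = binding response below 72% of control, or above a set upper limit, though filed actives all read lower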;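 also: 100% = DMSO only wells and 0% = binding blocked by excess unlabeled MEK5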
* marks the source's active call; other numbers are inactive results; nt = no result shown; [ ] = another dose, or the depositor's remark.

SMILES	MEKK2 mut-MEK5	VIM-2 inh	IMP-1 inhibitor	MEKK3 PB1 HTS	MEKK2wt PB1 HTS	MEKK2wt confirm	MEKK2mut-MEK5	MEKK3 confirm
NCC12CC3CC(C1)CC(c1ccc(Cl)cc1)(C3)C2	26	-5	-3	98	155*	147	29	102
c1ccc(Cc2ccc(OCCCNC3CCCC3)cc2)cc1	13	-3	-2	108	138*	128	10	102
CCCCSc1nnc(CSc2ncccn2)n1C	-11	-2	-3	102	95	nt	nt	nt
Clc1ccc(CNC2CCCC2)cc1	8	-4	-3	120	115	nt	nt	nt
CC(C)(C)OC(=O)NNC(=O)c1ccc(Cl)cc1	5	1	-1	105	102	nt	nt	nt
Cc1ccc(CC(=O)O/N=C(\N)Cc2ccc([N+](=O)[O-])cc2)cc1	-1	-2	-2	98	96	nt	nt	nt
COc1ccc(C(=O)CCN2CCc3cc(OC)c(OC)cc3C2)cc1	-47	3	1	1.0*[inhibitor]	1.0*[inhibitor]	110	-1	100
Cc1[nH][nH]c(=O)c1[C@@H](c1ccccc1[N+](=O)[O-])C(C#N)C#N	0	0	-2	101	102	nt	nt	nt
Cn1nnnc1SCCNCc1ccccc1OCc1ccccc1Cl	4	0	-1	106	112	nt	nt	nt
CCOC(=O)C(=Cc1ccc(F)cc1)C(=O)OCC	33*	-2	-3	114	121	101	0	105
CCCCN(CC)CCNC(=O)c1cc2cc3ccc(Cl)cc3nc2o1	12	1	-2	101	112	nt	nt	nt
CC1(C)Cc2nc(N3CCCC3)c(C#N)cc2CO1	2	-5	-4	129*	117	99	-7	101
CC[C@H](C)[C@@H](CN[C@H](CCCCNC)CNC)NCC1CCCC1	8	12*	-3	104	141*	114	8	106
COC(=O)c1cc(OC)c(OC)cc1NC(=O)CN1CCCCC1	-26	-2	-2	-1.0*[inhibitor]	-4.0*[inhibitor]	92	-10	88
CCN(CC)S(=O)(=O)c1cccc(-c2nnc(SCC(=O)NC)n2N)c1	-17	-3	-3	6.0*[inhibitor]	7.0*[inhibitor]	114	10	107
COc1ccc(/C=C/c2nc3ccccc3n2Cc2ccccc2OC)cc1	5	-3	-4	151*	105	111	3	107
